Laboratory results taken from ChEMBL document CHEMBL4177770, “Discovery of MK-6169, a Potent Pan-Genotype Hepatitis C Virus NS5A Inhibitor with Optimized Activity against Common Resistance-Associated Substitutions” (J Med Chem, 2018).
Residue numbers refer to the chain shown, from its start.

Experiments:
[1] = target: T1, Nonstructural protein 5A (Hepatitis C virus) (UniProt Q5L478); assay: Inhibition of NS5A in HCV genotype 1a infected in HuH7 replicon cells assessed as decrease in viral replication after 3 days by RT-PCR method; type: cell-based; settings: Hepatitis C virus subtype 1a
T1 sequence (whole entry): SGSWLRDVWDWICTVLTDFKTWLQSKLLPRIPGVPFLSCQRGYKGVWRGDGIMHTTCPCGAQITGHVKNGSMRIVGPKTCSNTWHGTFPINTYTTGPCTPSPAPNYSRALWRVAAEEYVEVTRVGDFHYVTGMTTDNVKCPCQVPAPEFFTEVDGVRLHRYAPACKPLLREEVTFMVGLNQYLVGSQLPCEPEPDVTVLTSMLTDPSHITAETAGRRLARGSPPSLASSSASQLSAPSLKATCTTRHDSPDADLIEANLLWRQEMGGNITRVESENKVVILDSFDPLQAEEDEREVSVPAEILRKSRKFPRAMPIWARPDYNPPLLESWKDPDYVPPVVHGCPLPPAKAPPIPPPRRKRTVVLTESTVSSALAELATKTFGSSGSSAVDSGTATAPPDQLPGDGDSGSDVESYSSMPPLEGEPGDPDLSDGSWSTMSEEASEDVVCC

[2] = target: T1, Nonstructural protein 5A (Hepatitis C virus); assay: Inhibition of NS5A in HCV genotype 1b infected in HuH7 replicon cells assessed as decrease in viral replication after 3 days by RT-PCR method; type: cell-based; settings: Hepatitis C virus subtype 1b
[3] = target: T1, Nonstructural protein 5A (Hepatitis C virus); assay: Inhibition of NS5A L31M mutant in HCV genotype 2b infected in HuH7 replicon cells assessed as decrease in viral replication after 3 days by RT-PCR method; type: cell-based; settings: Hepatitis C virus subtype 2b
[4] = target: T1, Nonstructural protein 5A (Hepatitis C virus); assay: Inhibition of NS5A in HCV genotype 3a infected in HuH7 replicon cells assessed as decrease in viral replication after 3 days by RT-PCR method; type: cell-based; settings: Hepatitis C virus subtype 3a
[5] = target: T1, Nonstructural protein 5A (Hepatitis C virus); assay: Inhibition of NS5A in HCV genotype 4a infected in HuH7 replicon cells assessed as decrease in viral replication after 3 days by RT-PCR method; type: cell-based; settings: Hepatitis C virus subtype 4a
[6] = system: T2, Nonstructural protein 5A (Hepatitis C virus), Q5L478 [Y93H]; assay: Inhibition of NS5A Y93H mutant in HCV genotype 1a infected in HuH7 replicon cells assessed as decrease in viral replication after 3 days by RT-PCR method; type: cell-based; settings: Hepatitis C virus subtype 1a
T2 sequence (whole entry): T1 sequence (whole entry) with Y93H

[7] = target: T1, Nonstructural protein 5A (Hepatitis C virus); assay: Inhibition of NS5A L31V mutant in HCV genotype 1a infected in HuH7 replicon cells assessed as decrease in viral replication after 3 days by RT-PCR method; type: cell-based; settings: Hepatitis C virus subtype 1a
[8] = Half life in Wistar Han rat at 2 mg/kg, iv by LC/MS method; type: ADME, organism-based; settings: in vivo
In short: (§1)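 Male Wistar Han rats, two per group, dosed IV at 2 mg/kg in 60% PEG200. Plasma was obtained by centrifuging the blood, and compound concentrations were measured by LC/MS.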

[9] = Half life in Beagle dog at 1 mg/kg, iv by LC/MS method; type: ADME, organism-based, Canis lupus familiaris; settings: in vivo
In short: (§2)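 Beagle dogs, two animals per group, dosed IV at 1 mg/kg in 60% PEG200. Plasma was prepared from collected blood by centrifugation, and compound was quantified by LC/MS.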

[10] = Clearance in Wistar Han rat at 2 mg/kg, iv by LC/MS method; type: ADME, organism-based; settings: in vivo; in short: as §1
[11] = Clearance in Beagle dog at 1 mg/kg, iv by LC/MS method; type: ADME, organism-based, Canis lupus familiaris; settings: in vivo; in short: as §2
[12] = AUC in Wistar Han rat at 10 mg/kg, po by LC/MS method; type: ADME, organism-based; settings: in vivo
In short: (§3)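 Male Wistar Han rats, two per dosing group, dosed orally at 10 mg/kg in 10% TWEEN. Plasma was separated from collected blood by centrifugation and analysed by LC/MS.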

[13] = AUC in Beagle dog at 5 mg/kg, po by LC/MS method; type: ADME, organism-based, Canis lupus familiaris; settings: in vivo
In short: (§4)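 Beagle dogs, two animals per dosing group. Oral dose was given in 10% TWEEN. Blood was collected and spun to plasma, and plasma compound levels were measured by LC/MS.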

[14] = Cmax in Wistar Han rat at 10 mg/kg, po by LC/MS method; type: ADME, organism-based; design: dose 10 mg/kg, route oral; settings: in vivo; in short: as §3
[15] = Cmax in Beagle dog at 5 mg/kg, po by LC/MS method; type: ADME, organism-based, Canis lupus familiaris; design: dose 5 mg/kg, route oral; settings: in vivo; in short: as §4
[16] = Drug level in Wistar Han rat at 10 mg/kg, po measured at 24 hrs by LC/MS method; type: ADME, organism-based; settings: in vivo, read-out: Drug uptake; in short: as §3
[17] = Drug level in Beagle dog at 5 mg/kg, po measured at 24 hrs by LC/MS method; type: ADME, organism-based, Canis lupus familiaris; settings: in vivo, read-out: Drug uptake; in short: as §4
[18] = Oral bioavailability in Wistar Han rat at 10 mg/kg by LC/MS method; type: ADME, organism-based; settings: in vivo; in short: as §3
[19] = Oral bioavailability in Beagle dog at 5 mg/kg by LC/MS method; type: ADME, organism-based, Canis lupus familiaris; settings: in vivo; in short: as §4
[20] = Tmax in Wistar Han rat at 10 mg/kg, po by LC/MS method; type: ADME, organism-based; settings: in vivo; in short: as §3
[21] = MRT in Wistar Han rat at 10 mg/kg, po by LC/MS method; type: ADME, organism-based; settings: in vivo; in short: as §3
[22] = AUC in Wistar Han rat at 100 mg/kg, po by LC/MS method; type: ADME, organism-based; settings: in vivo
In short: (§5)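 Single rising oral dose study in fed male Wistar Han rats, dosed PO in 10% TWEEN at the indicated doses. Plasma was obtained by centrifuging the blood, and compound levels were determined by LC/MS.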

[23] = Cmax in Wistar Han rat at 100 mg/kg, po by LC/MS method; type: ADME, organism-based; design: dose 100 mg/kg, route oral; settings: in vivo; in short: as §5
[24] = Drug level in Wistar Han rat at 100 mg/kg, po measured at 24 hrs by LC/MS method; type: ADME, organism-based; settings: in vivo, read-out: Drug uptake; in short: as §5
[25] = Tmax in Wistar Han rat at 100 mg/kg, po by LC/MS method; type: ADME, organism-based; settings: in vivo; in short: as §5
[26] = MRT in Wistar Han rat at 100 mg/kg, po by LC/MS method; type: ADME, organism-based; settings: in vivo; in short: as §5
[27] = AUC in Wistar Han rat at 300 mg/kg, po by LC/MS method; type: ADME, organism-based; settings: in vivo; in short: as §5
[28] = Cmax in Wistar Han rat at 300 mg/kg, po by LC/MS method; type: ADME, organism-based; design: dose 300 mg/kg, route oral; settings: in vivo; in short: as §5
[29] = Drug level in Wistar Han rat at 300 mg/kg, po measured at 24 hrs by LC/MS method; type: ADME, organism-based; settings: in vivo, read-out: Drug uptake; in short: as §5
[30] = Tmax in Wistar Han rat at 300 mg/kg, po by LC/MS method; type: ADME, organism-based; settings: in vivo; in short: as §5
[31] = MRT in Wistar Han rat at 300 mg/kg, po by LC/MS method; type: ADME, organism-based; settings: in vivo; in short: as §5
[32] = system: Hepatitis C virus subtype 1a; assay: Resistance ratio of EC90 for NS5A L31V mutant in HCV genotype 1a infected in HuH7 replicon cells to EC90 for NS5A in HCV genotype 1a infected in HuH7 replicon cells; type: cell-based
[33] = system: Hepatitis C virus subtype 1a; assay: Resistance ratio of EC90 for NS5A Y93H mutant in HCV genotype 1a infected in HuH7 replicon cells to EC90 for NS5A in HCV genotype 1a infected in HuH7 replicon cells; type: cell-based
[34] = Resistance ratio of EC90 for NS5A in HCV genotype 1b infected in HuH7 replicon cells to EC90 for NS5A in HCV genotype 1a infected in HuH7 replicon cells; type: cell-based
[35] = Resistance ratio of EC90 for NS5A L31M mutant in HCV genotype 2b infected in HuH7 replicon cells to EC90 for NS5A in HCV genotype 1a infected in HuH7 replicon cells; type: cell-based
[36] = Resistance ratio of EC90 for NS5A in HCV genotype 3a infected in HuH7 replicon cells to EC90 for NS5A in HCV genotype 1a infected in HuH7 replicon cells; type: cell-based
[37] = Resistance ratio of EC90 for NS5A in HCV genotype 4a infected in HuH7 replicon cells to EC90 for NS5A in HCV genotype 1a infected in HuH7 replicon cells; type: cell-based

`COC(=O)N[C@H](C(=O)N1CCC[C@H]1c1ncc(-c2cc(F)c3c(c2)O[C@@H](c2ccc(C4CC4)s2)n2c-3cc3cc(-c4cnc([C@@H]5CCCN5C(=O)[C@@H](NC(=O)OC)C5C[C@@H](C)O[C@H](C)C5)[nH]4)ccc32)[nH]1)C(C)C` (stereo partly drawn) gave an EC90 [1] of 4 pM, an EC90 [2] of 4 pM and an EC90 [3] of 12 pM. The EC90 [4] was 7 pM, the EC90 [5] was 7 pM and the EC90 [6] was 15 pM. For the same molecule, the EC90 [7] was 4 pM, the half-life [8] was 3.6 h and the half-life [9] was 11.3 h. It also gave a clearance [10] of 11 mL/min/kg, a clearance [11] of 2.6 mL/min/kg and an AUC [12] of 0.31 to 0.93 µM·h. It also gave an AUC [13] of 5.05 µM·h, a Cmax [14] of 50 to 119 nM and a Cmax [15] of 640 nM. For the same molecule, the concentration at 24 h [16] was 1 to 4 nM, the concentration at 24 h [17] was 87 nM and the bioavailability [18] was 6.3%. It also gave a bioavailability [19] of 18.7%, a Tmax [20] of 3 h and an MRT [21] of 6 h. It also gave an AUC [22] of 2.07 µM·h, a Cmax [23] of 240 nM and a concentration at 24 h [24] of 9 nM. For the same molecule, the Tmax [25] was 3 h, the MRT [26] was 7.6 h and the AUC [27] was 5.58 µM·h. For the same molecule, the Cmax [28] was 510 nM, the concentration at 24 h [29] was 29 nM and the Tmax [30] was 7 h. The MRT [31] was 9.3 h.
`COC(=O)N[C@H](C(=O)N1CCC[C@H]1c1ncc(-c2cc(F)c3c(c2)O[C@@H](c2ccc(C4CC4)s2)n2c-3cc3cc(-c4cnc([C@@H]5CCCN5C(=O)[C@@H](NC(=O)OC)C5CCOCC5)[nH]4)ccc32)[nH]1)C(C)C` gave an EC90 [1] of 4 pM, an EC90 [2] of 5 pM and an EC90 [3] of 14 pM. It also gave an EC90 [4] of 8 pM, an EC90 [5] of 5 pM and an EC90 [6] of 18 pM. The EC90 [7] was 6 pM, the half-life [8] was 4 h and the half-life [9] was 4.2 h. The clearance [10] was 18 mL/min/kg, the clearance [11] was 4 mL/min/kg and the AUC [12] was 0.14 to 0.29 µM·h. For the same molecule, the AUC [13] was 2.61 µM·h, the Cmax [14] was 34 to 20000 nM and the Cmax [15] was 460 nM. The concentration at 24 h [16] was 2 to 1000 nM, the concentration at 24 h [17] was 22 nM and the bioavailability [18] was 3.1%. For the same molecule, the bioavailability [19] was 11%, the Tmax [20] was 3 h and the MRT [21] was 7.9 h. It also gave an AUC [22] of 1.64 µM·h, a Cmax [23] of 200 nM and a concentration at 24 h [24] of 11 nM. It also gave a Tmax [25] of 4 h, an MRT [26] of 8.3 h and an AUC [27] of 3.99 µM·h. The Cmax [28] was 360 nM, the concentration at 24 h [29] was 32 nM and the Tmax [30] was 4 h. The MRT [31] was 9.9 h, the Ratio [32] was under 10 and the Ratio [33] was under 10. It also gave a Ratio [34] of under 10, a Ratio [35] of under 10 and a Ratio [36] of under 10. The Ratio [37] was under 10.
